Measurements as given in PubChem BioAssay AID588752 (Vanderbilt Specialized Chemistry Center, 2011).
Calls of active or inactive are those of the source. How the calls were made is not given here.

target: Muscarinic acetylcholine receptor M5 (Rattus norvegicus) (UniProt P08911); assay: potentiation of ACh response at rat M5 – CHO cells, Fluo-4 calcium mobilization, selectivity assay, dose response (AID 588752); conditions: Fluo-4, ACh EC20, at 30 µM (top of the series)
Method in brief: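 Technique: kinetic Fluo-4 AM fluorescence of intracellular calcium mobilization / System: rat M5 stable CHO cell line / Schedule: 144 s compound pre-incubation, 86 s to EC80, 37 °C / Reagent: acetylcholine at EC20, then acetylcholine at EC80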

Sequence of Muscarinic acetylcholine receptor M5 (Rattus norvegicus) (P08911 whole entry, looked up): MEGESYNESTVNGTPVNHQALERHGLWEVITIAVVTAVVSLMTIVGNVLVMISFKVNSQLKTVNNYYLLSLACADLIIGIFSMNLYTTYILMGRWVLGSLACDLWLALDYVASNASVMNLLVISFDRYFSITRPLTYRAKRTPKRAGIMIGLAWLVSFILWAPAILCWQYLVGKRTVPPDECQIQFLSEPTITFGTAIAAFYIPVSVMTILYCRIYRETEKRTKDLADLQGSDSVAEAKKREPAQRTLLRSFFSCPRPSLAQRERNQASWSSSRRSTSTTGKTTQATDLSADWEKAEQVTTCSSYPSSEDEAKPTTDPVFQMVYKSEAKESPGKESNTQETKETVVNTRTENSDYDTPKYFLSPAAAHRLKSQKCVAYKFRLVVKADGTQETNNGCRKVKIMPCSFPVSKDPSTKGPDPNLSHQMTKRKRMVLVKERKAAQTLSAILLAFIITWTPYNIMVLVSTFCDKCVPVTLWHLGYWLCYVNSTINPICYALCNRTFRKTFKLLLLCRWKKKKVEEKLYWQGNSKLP

outcome, inactive:
Cc1nc2sc(C(=O)NC3CC3)c(N)c2c(C)c1Cl
Cc1nc2sc(C(=O)NCc3ccncn3)c(N)c2c(C)c1Cl
Cc1nc2sc(C(=O)NCCc3ccncc3)c(N)c2c(C)c1Cl
Cc1nc2sc(C(=O)NCc3cccnc3)c(N)c2c(C)c1Cl
Cc1nc2sc(C(=O)NCc3nccs3)c(N)c2c(C)c1Cl
Cc1nc2sc(C(=O)NCc3ccc4c(c3)OCO4)c(N)c2c(C)c1Cl
Cc1nc2sc(C(=O)NCc3ccncc3)c(N)c2c(C)c1Cl
Cc1nc2sc(C(=O)NCc3cccc(F)c3F)c(N)c2c(C)c1Cl
Cc1nc2sc(C(=O)NCc3ccccc3)c(N)c2c(C)c1Cl
